Data published in PubChem BioAssay AID463132 (The Scripps Research Institute Molecular Screening Center, 2010).

Target: Protein phosphatase methylesterase 1 (Homo sapiens) (UniProt Q9Y570)
Experiment: PME-1 inhibitors blocking PP2A demethylation, late-stage follow-up, HeLa cells, western blot, powder samples (AID 463132)
Settings: demethylated PP2A western blot, 1 h, at 0.5 µM, active compounds read high
In short: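 Test system: HeLa cells with endogenous PME-1 acting on PP2A; medium: FCS-supplemented medium; doses: single compound dose of 0.5 µM; timing: compound exposure of cells for 1 h at 37 °C; measured by: HRP-antibody immunoblot, chemiluminescence; read-out basis: percent inhibition of demethylated PP2A band density versus controls; control set: high DMSO cells, low empty blot region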

Chain of Protein phosphatase methylesterase 1 (Homo sapiens) (Q9Y570 whole entry, looked up): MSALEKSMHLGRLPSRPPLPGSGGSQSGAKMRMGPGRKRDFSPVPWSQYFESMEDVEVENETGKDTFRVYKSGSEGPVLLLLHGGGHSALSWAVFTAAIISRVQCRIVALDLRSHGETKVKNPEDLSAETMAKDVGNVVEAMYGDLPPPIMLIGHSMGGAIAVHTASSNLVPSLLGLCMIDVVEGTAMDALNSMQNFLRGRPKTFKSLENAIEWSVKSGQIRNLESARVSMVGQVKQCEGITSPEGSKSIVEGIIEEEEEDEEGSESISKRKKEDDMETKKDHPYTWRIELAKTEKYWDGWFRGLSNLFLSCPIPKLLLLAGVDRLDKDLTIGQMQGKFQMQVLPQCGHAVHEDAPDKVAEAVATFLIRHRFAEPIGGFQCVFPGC

Row | SMILES | inhibition
1 | COC(=O)N1C(=O)[C@](c2ccccc2)(C2CCCC2)N1C(=O)OC | 85%
2 | COC(=O)N1C(=O)[C@](c2ccccc2)(C2CCCCC2)N1C(=O)OC | 85%
